Results taken from ChEMBL document CHEMBL2163314, “Potent aminocyclitol glucocerebrosidase inhibitors are subnanomolar pharmacological chaperones for treating gaucher disease” (J Med Chem, 2012).
Values belong to the compound of their own block, whether it stands above or below them.

Assays:
[1] = Agonist activity at glucosylceramidase […] mutant in lymphoblast obtained from Gaucher disease patient using 4-methylumbelliferyl-beta-D-glucopyranoside as substrate preincubated at 5 nM for 3 days measured 2 hrs post substrate addition by fluorescence assay relative to untreated control; type: functional, Homo sapiens
Method in brief: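 L444P homozygous lymphoblasts from a GD type 2 patient, cultured in RPMI-1640 with 15% FBS at 37 °C, 5% CO2, seeded 2 × 10^5 cells/well and treated 3 days. Sonicated water lysate assayed with 6 mM 4-MU-β-glucoside at pH 5.2 (citrate phosphate, taurocholate, Triton X-100), 37 °C for 2 h. Fluorescence at 355/460 nm, relative to untreated cells; triplicate.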

[2] = target: T1, Lysosomal acid glucosylceramidase (Homo sapiens, UniProt P04062); assay: Inhibition of lysosomal beta-glucosidase in human fibroblast using 4-methylumbelliferyl-beta-D-glucopyranoside as substrate preincubated for 24 hrs before substrate addition measured after 2 hrs by fluorometry
T1 sequence (P04062 whole entry): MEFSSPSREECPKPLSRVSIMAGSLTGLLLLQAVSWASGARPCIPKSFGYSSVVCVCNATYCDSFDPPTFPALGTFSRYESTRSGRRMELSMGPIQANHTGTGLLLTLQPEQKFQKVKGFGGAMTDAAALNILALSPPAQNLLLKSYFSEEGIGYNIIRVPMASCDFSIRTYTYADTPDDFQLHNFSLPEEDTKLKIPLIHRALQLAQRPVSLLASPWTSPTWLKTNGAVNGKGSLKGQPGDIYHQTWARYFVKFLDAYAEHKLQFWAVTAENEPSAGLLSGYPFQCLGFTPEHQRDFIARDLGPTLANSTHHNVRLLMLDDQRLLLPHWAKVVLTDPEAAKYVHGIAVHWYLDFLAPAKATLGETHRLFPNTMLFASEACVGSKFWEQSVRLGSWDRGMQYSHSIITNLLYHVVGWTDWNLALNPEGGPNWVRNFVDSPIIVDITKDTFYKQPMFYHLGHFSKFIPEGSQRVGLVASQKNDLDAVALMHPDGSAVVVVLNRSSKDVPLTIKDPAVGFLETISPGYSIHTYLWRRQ
Method in brief: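 Wild-type human fibroblasts (DMEM, 10% FBS; passages 14–30) plated overnight, then compound in fresh medium for 24 h at 37 °C, 5% CO2. Intact washed monolayers given PBS plus 200 mM acetate pH 4.0 and 5 mM 4-MU-β-glucoside, 37 °C for 2 h. Stopped by lysis in glycine/NaOH pH 10.6. Fluorescence at 355/460 nm; triplicate.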

[3] = Agonist activity at glucosylceramidase […] mutant in lymphoblast obtained from Gaucher disease patient using 4-methylumbelliferyl-beta-D-glucopyranoside as substrate preincubated at 50 nM for 3 days measured 2 hrs post substrate addition by fluorescence assay relative to untreated control; type: functional, Homo sapiens
Method in brief: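 Homozygous L444P GD type 2 patient-derived lymphoblasts (GM08752) in RPMI-1640 with 15% FBS, seeded at 2 × 10^5 cells/well and exposed to compound for 3 days. Cells were washed with PBS and sonicated in water. Homogenate was assayed with 6 mM 4-methylumbelliferyl-β-D-glucopyranoside in 0.1 M citrate phosphate, pH 5.2, with 0.25% taurocholate and 0.1% Triton X-100, for 2 h at 37 °C. Fluorescence read at 355/460 nm, normalized to untreated cells, triplicate.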

[4] = target: T2, Non-lysosomal glucosylceramidase (Mus musculus) (UniProt Q69ZF3); assay: Inhibition of GBA2 activity in mouse tissue homogenate at 5 uM
T2 sequence (whole entry): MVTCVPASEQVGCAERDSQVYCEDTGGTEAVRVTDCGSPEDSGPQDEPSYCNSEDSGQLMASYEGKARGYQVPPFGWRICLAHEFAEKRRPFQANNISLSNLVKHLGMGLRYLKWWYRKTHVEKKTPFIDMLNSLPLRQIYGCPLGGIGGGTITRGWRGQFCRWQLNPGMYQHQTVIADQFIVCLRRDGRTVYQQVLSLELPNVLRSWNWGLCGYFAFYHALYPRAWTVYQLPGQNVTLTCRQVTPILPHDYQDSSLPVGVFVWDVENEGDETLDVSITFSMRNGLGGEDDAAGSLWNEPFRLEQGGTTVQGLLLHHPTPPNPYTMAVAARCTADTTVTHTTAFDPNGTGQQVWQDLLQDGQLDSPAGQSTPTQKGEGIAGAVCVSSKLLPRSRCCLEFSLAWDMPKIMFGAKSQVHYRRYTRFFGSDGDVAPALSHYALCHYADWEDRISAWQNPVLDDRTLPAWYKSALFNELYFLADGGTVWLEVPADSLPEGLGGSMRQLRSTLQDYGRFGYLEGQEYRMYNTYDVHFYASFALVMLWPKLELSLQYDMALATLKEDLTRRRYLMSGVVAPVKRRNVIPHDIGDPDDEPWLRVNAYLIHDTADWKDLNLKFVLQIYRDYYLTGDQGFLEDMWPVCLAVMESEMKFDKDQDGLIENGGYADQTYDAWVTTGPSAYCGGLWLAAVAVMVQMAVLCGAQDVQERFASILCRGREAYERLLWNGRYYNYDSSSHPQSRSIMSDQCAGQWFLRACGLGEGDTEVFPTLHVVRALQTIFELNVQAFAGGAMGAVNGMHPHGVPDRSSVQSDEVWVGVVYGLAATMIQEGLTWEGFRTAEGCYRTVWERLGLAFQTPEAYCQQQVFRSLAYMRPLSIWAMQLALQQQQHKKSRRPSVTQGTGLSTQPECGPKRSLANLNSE
Method in brief: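 Mouse tissue homogenates were used to separate nonlysosomal GBA2 from lysosomal GCase β-glucosidase activity. Compounds were screened at 50 and 5 μM with 3 mM substrate. Two independent experiments, each run in duplicate.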

Structure (SMILES): CCCCCCCCCN[C@H]1[C@H](O)[C@@H](O)[C@H](O)[C@@H](O)[C@@H]1OCCCCCCCCC.Cl
fold change (FC) [1]: 1.2

IC50 [2]: 4.3 nM
Structure (SMILES): CCCCCCCCCN[C@H]1[C@H](O)[C@@H](O)[C@H](O)[C@@H](O)[C@H]1OCCCCCCCCC.Cl

Structure (SMILES): CCCCCCCCCN[C@H]1[C@H](O)[C@@H](O)[C@H](O)[C@@H](O)[C@H]1OC.Cl
fold change (FC) [3]: 1.4

Structure (SMILES): CCCCCCCCCN[C@@H]1[C@H](O)[C@@H](O)[C@H](O)[C@@H](O)[C@@H]1O
inhibition [4]: 69%
